One may read the IC50 as the point on the concentration scale where inhibition reaches its midpoint.

Active and inactive are the calls of the source.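 Rule for the calls: active = peak KCNK3 inhibition above a set limit at some dose, plus a fitted dose-response curve; inactive = no KCNK3 inhibition, or no dose-response curve.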

In one assay the target is Potassium channel subfamily K member 3 (Rattus norvegicus) (UniProt O54912). As to the kind of experiment: KCNK3 off-target potassium flux block – cell-based, FluxOR thallium flux, CRC set 2, selectivity assay for KCNK9 inhibitor project, SAR follow-up (AID 623912). The note with it: KCNK3-expressing cells, FluxOR thallium flux fluorescence. In outline: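 Assay system – tetracycline-induced CHO cells expressing rat KCNK3 potassium channel · Dosing – compound concentration-response series · Incubation – 90 min FluxOR loading, 20 min compound, 10+110 s recording · Detection – thallium flux fluorescence with FluxOR thallium-sensitive dye, kinetic reading · Read-out – IC50 from normalized flux signal · Replicates – duplicate or more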
Potassium channel subfamily K member 3 (Rattus norvegicus), sequence (O54912 whole entry, looked up): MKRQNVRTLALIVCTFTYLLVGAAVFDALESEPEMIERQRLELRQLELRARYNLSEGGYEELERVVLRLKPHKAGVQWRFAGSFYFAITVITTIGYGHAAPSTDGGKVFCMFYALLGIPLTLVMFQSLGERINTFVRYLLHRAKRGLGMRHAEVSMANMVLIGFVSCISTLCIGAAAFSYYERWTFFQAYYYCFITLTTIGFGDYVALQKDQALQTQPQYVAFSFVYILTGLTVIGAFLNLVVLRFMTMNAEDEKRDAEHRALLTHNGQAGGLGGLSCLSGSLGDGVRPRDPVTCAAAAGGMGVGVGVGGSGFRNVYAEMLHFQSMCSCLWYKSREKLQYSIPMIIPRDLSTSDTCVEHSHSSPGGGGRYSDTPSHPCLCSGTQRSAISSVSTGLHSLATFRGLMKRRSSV
As to `Cc1cccc(C(=O)Nc2cccc(NC(=O)c3ccccc3OCC(C)C)c2)c1`, the IC50 is 0.206 µM. Regarding `CC(C)n1c(-c2ccco2)n[nH]c1=S`, the half-maximal inhibitory concentration (IC50) was 0.0922 µM. The same measure, in the same setting: then `O=C(Nc1cccc(NC(=O)c2cccnc2)c1)c1ccccc1`, with 1.29 µM. Same read-out and setting: next, `Cc1cccc(C(=O)Nc2cccc(NC(=O)c3ccc(N(C)C)cc3)c2)c1`: 0.145 µM; `COc1ccc(C(=O)Nc2cccc(NC(=O)c3ccccc3)c2)cc1`: 2.27 µM; `O=C(Nc1cccc(NC(=O)c2ccco2)c1)c1ccccc1`: 0.0365 µM.

As for `COc1cccc(C(=O)Nc2cccc(NC(=O)c3ccccc3)c2)c1`, the half-inhibitory concentration (IC50) is 0.212 µM. The same measure, in the same setting: then `CC(NC(=O)c1ccco1)C1CC2CCC1C2` (stereo unspecified), with 0.07 µM. For the molecule `S=c1[nH]nc(-c2ccco2)n1C1CC2CCC1C2` (stereo unspecified), the IC50 was 0.037 µM.

As for `CCOc1ccccc1C(=O)Nc1cccc(NC(=O)C2CCCC2)c1`, the IC50 is 0.108 µM. Still for that read-out and setting: then `O=C(Nc1cccc(NC(=O)c2cccc(C(F)(F)F)c2)c1)c1ccccc1`, with 0.147 µM; and `CC(C1CC2CCC1C2)n1c(-c2ccco2)nnc1C(F)(F)F` (stereo unspecified), with 1.18 µM. As for `COc1cccc(-c2n[nH]c(=S)n2C(C)C2CC3CCC2C3)c1` (stereo unspecified), the IC50 was 1.29 µM. Same read-out and setting: then `Cc1cccc(C(=O)Nc2cccc(NC(=O)c3ccccc3)c2)c1`, with 0.0963 µM; and `CCOc1ccccc1NC(=O)c1cccc(NC(=O)c2ccc(C(F)(F)F)cc2)c1`, with 0.22 µM. On the same count and under the same terms, then `CCOc1ccccc1NC(=O)c1cccc(NC(=O)c2ccccc2C(F)(F)F)c1`, with 0.0295 µM; and `Cc1cccc(C(=O)Nc2cccc(NC(=O)c3cccs3)c2)c1`, with 0.003 µM. Still for that read-out and setting: then `CCOc1ccccc1NC(=O)c1cccc(NC(=O)c2ccccc2)c1`, with 0.121 µM; and `Cc1cccc(C(=O)Nc2cccc(NC(=O)C3CCCCC3)c2)c1`, with 0.017 µM. As to `O=C(Nc1cccc(NC(=O)c2ccc(F)cc2)c1)c1ccccc1`, the IC50 is 0.306 µM.

For `CCOc1ccccc1NC(=O)c1cccc(NC(=O)c2cccc(Cl)c2)c1`, the IC50 was 0.039 µM. With `COc1ccccc1NC(=O)c1cccc(NC(=O)CC2CCCC2)c1`, the IC50 was 0.086 µM. The same measure, in the same setting: then `COc1ccccc1-c1n[nH]c(=S)n1C(C)C1CC2CCC1C2` (stereo unspecified), with 0.102 µM.

As for `CC(C1CC2CCC1C2)n1c(-c2cccnc2)n[nH]c1=S` (stereo unspecified), the 50% inhibitory concentration (IC50) is 1.02 µM. On the same count and under the same terms, next, `CSc1nnc(-c2ccco2)n1C(C)C1CC2CCC1C2` (stereo unspecified): 0.873 µM; `O=C(Nc1cccc(NC(=O)c2cccc(F)c2)c1)c1ccccc1`: 0.0442 µM; `COc1cccc(C(=O)Nc2cccc(NC(=O)c3cccc(C)c3)c2)c1`: 0.031 µM. With `CC(C1CC2CCC1C2)n1c(-c2cccc(Cl)c2)n[nH]c1=S` (stereo unspecified), the IC50 is 0.02 µM. On to `CCOc1ccccc1NC(=O)c1cccc(NC(=O)C2CCOC2)c1` (stereo unspecified), for which the IC50 was 1.33 µM. Regarding `CC(C1CC2CCC1C2)n1c(-c2ccccc2)n[nH]c1=S` (stereo unspecified), the IC50 was 0.403 µM. On the same count and under the same terms, next, `Cc1ccccc1-c1n[nH]c(=S)n1C(C)C1CC2CCC1C2` (stereo unspecified): 0.912 µM; `Cc1cccc(C(=O)Nc2cccc(NC(=O)c3ccc(Cl)cc3)c2)c1`: 0.149 µM; `COc1ccccc1C(=O)Nc1cccc(NC(=O)c2ccccc2C)c1`: 0.073 µM.

As for `O=C(Nc1cccc(NC(=O)c2cccc(Cl)c2)c1)c1ccccc1`, the IC50 was 0.12 µM.

Take `COc1ccccc1C(=O)Nc1cccc(NC(=O)c2ccccc2)c1`: the half-maximal inhibitory concentration (IC50) was 0.222 µM. Same read-out and setting: then `CCOc1ccccc1NC(=O)c1cccc(NC(=O)CC2CCCCC2)c1`, with 0.217 µM. As to `CCOc1ccccc1NC(=O)c1cccc(NC(=O)c2ccccc2C)c1`, the IC50 was 0.14 µM. In the case of `Cc1cccc(C(=O)Nc2cccc(NC(=O)c3cccc(Cl)c3)c2)c1`, the half-inhibitory concentration (IC50) is 0.003 µM. For `CC(C1CC2CCC1C2)n1c(-c2cccc(F)c2)n[nH]c1=S` (stereo unspecified), the IC50 is 0.082 µM.

The assay is the same for the next values; noted with them: KCNK3-expressing cells, FluxOR thallium flux fluorescence; at 3 µM (top of the series).
Take `Cc1cccc(-c2n[nH]c(=S)n2C(C)C2CC3CCC2C3)c1` (stereo unspecified): the “flux ratio, lower = inhibition” value is “inactive”. On the same count and under the same terms, next, `CC(C1CC2CCC1C2)n1c(SC(F)F)nnc1-c1ccco1` (stereo unspecified): “inactive”.

The record behind these values is PubChem BioAssay AID623912 (Johns Hopkins Ion Channel Center, 2012).
